Results on 3 compounds are retold here after ChEMBL document CHEMBL1629511, “Naphthylchalcones induce apoptosis and caspase activation in a leukemia cell line: The relationship between mitochondrial damage, oxidative stress, and cell death” (Bioorg Med Chem, 2010).

Calls of active or inactive are those of the source. The rule behind the calls is not given here.

Usually IC50 stands for the point on the concentration scale where inhibition reaches its midpoint.

Assay [1] deals with L1210. In words: Cytotoxicity against mouse L1210 cells after 24 hrs by MTT assay in presence of catalase. It is filed as functional, cell-based. As to conditions: L1210, 24 h. The essentials:
(§1)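 L1210 cells at 1 × 10⁵/well were exposed for 24 h to 1–100 µM compound together with catalase 5000 U/ml, SOD 250 U/ml or Trolox 200 µM. Additive-only controls were run in parallel. Viability was read by MTT (2 h, formazan in DMSO, A540) in triplicate.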
(In general: Tetrazolium dyes change colour on reduction, which living cells bring about.)

In assay [2] the test system is L1210. In words: Cytotoxicity against mouse L1210 cells after 72 hrs by MTT assay. As to conditions: L1210, 72 h. Format: functional, cell-based.
The subject of assay [3] is L1210. In words: Induction of apoptosis in mouse L1210 cells assessed as increase in glutathione peroxidase activity at IC50 concentration measured after 24 hrs. Format: functional, cell-based. The gist of the method: (§2)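 Homogenates came from 6 × 10⁶ L1210 cells after 24 h treatment. GPx was measured with 150 µg protein as NADPH loss at 340 nm. Catalase followed Aebi with 60 µg protein. GST was measured as the GSH–CDNB conjugate at 340 nm. Activities were protein-normalized and given as % of control.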

Assay [4] concerns CCRF-CEM. Description: Cytotoxicity against human CEM cells after 72 hrs by MTT assay. Format: functional, cell-based.
The test system of assay [5] is L1210. Description: Induction of apoptosis in mouse L1210 cells assessed as increase in glutathione reductase activity at IC50 concentration measured after 24 hrs. It is filed as functional, cell-based.
The subject of assay [6] is L1210. Description: Induction of apoptosis in mouse L1210 cells assessed as increase in GSH level at IC50 concentration measured after 24 hrs. Format: functional, cell-based. The essentials: (§3)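 Homogenates came from 3 × 10⁶ L1210 cells after 24 h treatment (phosphate/NaCl/Triton lysis, sonication, 10,000 rpm spin). Total glutathione was measured by the glutathione reductase recycling method (50 µg protein, 75 µM DTNB, 120 µM NADPH, 4 U/ml GR) at 405 nm against a GSH standard. GSSG = (TG − GSH)/2. Values were protein-normalized and given as % of control.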

Assay [7] relates to L1210. Description: Induction of ROS production in mouse L1210 cells at IC50 concentration after 4 hrs.
For assay [8], the system named is CCRF-CEM. Description: Cytotoxicity against human CEM cells after 48 hrs by MTT assay. Format: functional, cell-based. The gist of the method:
(§4)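 MTT assay on L1210 or CEM cells grown in DMEM with 10% heat-inactivated FBS. Cells were seeded at 1 × 10⁵/well for 24 h or 5 × 10⁴/well for 48 h, in triplicate, with 1–100 µM compound (DMSO ≤1%). MTT was added for 2 h at 37 °C, formazan dissolved in DMSO, and A540 read. IC50 came from a Hill concentration–response fit.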

Assay [9] concerns L1210. Description: Induction of apoptosis in mouse L1210 cells assessed as increase in total glutathione level at IC50 concentration measured after 24 hrs. Format: functional, cell-based. The essentials: as §3
For assay [10], the system named is L1210. Description: Cytotoxicity against mouse L1210 cells after 24 hrs by MTT assay in presence of Trolox. Format: functional, cell-based. As to conditions: L1210, 24 h. The gist of the method: as §1
The subject of assay [11] is L1210. In words: Induction of apoptosis in mouse L1210 cells assessed as decrease in intracellular ATP concentration at IC50 concentration measured up to 24 hrs. Format: functional, cell-based. The gist of the method:
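Intracellular ATP: 1 × 10⁶ L1210 cells were treated for up to 24 h. Extracts were made in 1.25% trichloroacetic acid, kept on ice 30 min, neutralized with 1 M Tris–acetate pH 7.5 and centrifuged. Luciferin–luciferase bioluminescence was read and normalized to the cell death percentage over the incubation.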

The subject of assay [12] is L1210. Description: Induction of apoptosis in mouse L1210 cells assessed as increase in caspase 3 activity at IC50 concentration after 2 to 4 hrs. Format: functional, cell-based. The essentials: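 3 × 10⁶ L1210 cells were treated for 2 or 4 h at 37 °C, then lysed in HEPES pH 7.4 buffer with protease inhibitors, CHAPS and DTT. Extract (50 µg protein) was incubated with 10 µM Ac-DEVD-AMC for 2 h at 37 °C. AMC fluorescence was read at ex 380/em 465 nm, blank-subtracted, and expressed per hour per µg protein (Lowry).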

Assay [13] relates to L1210. Description: Induction of apoptosis in mouse L1210 cells assessed as increase in catalase activity at IC50 concentration measured after 24 hrs. Format: functional, cell-based. The gist of the method:
as §2

Assay [14] deals with CCRF-CEM. In words: Cytotoxicity against human CEM cells after 24 hrs by MTT assay. It is filed as functional, cell-based. The essentials: as §4
The subject of assay [15] is L1210. In words: Cytotoxicity against mouse L1210 cells after 24 hrs by MTT assay. Format: functional, cell-based. As to conditions: L1210, 24 h. The gist of the method:
as §4

Assay [16] deals with L1210. Description: Induction of apoptosis in mouse L1210 cells assessed as increase in GSSG level at IC50 concentration measured after 24 hrs. Format: functional, cell-based. The essentials: as §3
The test system of assay [17] is L1210. In words: Induction of apoptosis in mouse L1210 cells assessed as DNA fragmentation at IC50 concentration after 24 hrs by agarose gel electrophoresis analysis. It is filed as functional, cell-based. The gist of the method:
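3 × 10⁶ L1210 cells were treated for 24 h, washed with cold PBS, then lysed in EDTA/Tris pH 8.0/NP-40/proteinase K buffer at 50 °C for 2 h. DNA was ethanol-precipitated, washed, treated with RNase A at 37 °C for 1 h and resolved by agarose gel electrophoresis beside a size standard.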

Assay [18] has as its system L1210. In words: Induction of apoptosis in mouse L1210 cells assessed as decrease in mitochondrial membrane potential at IC50 concentration after 4 hrs using JC-1 staining by spectrofluorimetric analysis. It is filed as functional, cell-based. The gist of the method:
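L1210 cells at 5 × 10⁵/well were treated for 4 h, then stained with JC-1 (10 µg/ml) for 20 min at 37 °C, washed and resuspended in PBS. Fluorescence was read with excitation at 488 nm and emission at 590/527 nm. The red/green ratio is expressed relative to control (100%).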

The subject of assay [19] is L1210. In words: Induction of apoptosis in mouse L1210 cells assessed as increase in glutathione S-transferase activity at IC50 concentration measured after 24 hrs. It is filed as functional, cell-based. The gist of the method: as §2
Assay [20] has as its system L1210. Description: Cytotoxicity against mouse L1210 cells after 24 hrs by MTT assay in presence of superoxide dismutase. Format: functional, cell-based. As to conditions: L1210, 24 h. The essentials: as §1
Assay [21] has as its system L1210. Description: Cytotoxicity against mouse L1210 cells after 48 hrs by MTT assay. Format: functional, cell-based. To be noted: L1210, 48 h. The gist of the method:
as §4

Assay [22] concerns L1210. Description: Induction of lipid peroxidation in mouse L1210 cells at IC50 concentration after 24 hrs by TBARS method. Format: functional, cell-based. The gist of the method: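 Homogenates came from 4 × 10⁶ L1210 cells after 24 h treatment. 400 µg protein was mixed with 60 mM Tris–HCl pH 7.4, 0.1 mM DPTA, TCA and 0.73% TBA, boiled 2 h, cooled and centrifuged. A535 was converted to nmol TBARS per µg protein using the MDA extinction coefficient.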

`O=C(/C=C/c1ccccc1)c1ccc2ccccc2c1`: the IC50 in the assay on L1210 [1] was found to be 58 µM; in the assay with L1210 [2] it was 17 µM; with CCRF-CEM [4] it was 5 µM; with CCRF-CEM [8] it was 14 µM; in the assay with L1210 [10], 39 µM; in the assay on CCRF-CEM [14] it was 12 µM. Further, the IC50 worked out at 37 µM in the assay with L1210 [15], 31 µM in the assay with L1210 [20] and 20 µM with L1210 [21]. Further, the outcome with L1210 [3], in the assay on L1210 [5], in the assay on L1210 [6], in the assay with L1210 [7], with L1210 [9] and in the assay on L1210 [11] was Active. For the same compound, the result with L1210 [12], in the assay with L1210 [16], with L1210 [17], with L1210 [19] and with L1210 [22] was Active. In addition, the outcome with L1210 [13] and with L1210 [18] was inactive.
Take `O=C(/C=C/c1cccc(Cl)c1)c1ccc2ccccc2c1`: the IC50 in the assay with L1210 [1] amounted to 51 µM; in the assay on L1210 [2] it was 10 µM; with CCRF-CEM [4] it was 6 µM; with CCRF-CEM [8] it was 12 µM; in the assay on L1210 [10] it was 34 µM; with CCRF-CEM [14] it was 11 µM. Further, the IC50 came out at 38 µM with L1210 [15], 30 µM in the assay on L1210 [20] and 23 µM with L1210 [21]. For the same compound, the outcome in the assay with L1210 [3], in the assay on L1210 [5], in the assay on L1210 [7], in the assay with L1210 [9], in the assay on L1210 [11] and in the assay with L1210 [12] was Active. Also, the outcome in the assay with L1210 [16], in the assay with L1210 [17], in the assay with L1210 [18], in the assay with L1210 [19] and in the assay on L1210 [22] was Active. Besides, the result with L1210 [6] and with L1210 [13] was inactive.
With `O=C(/C=C/c1cccc([N+](=O)[O-])c1)c1ccc2ccccc2c1`, the IC50 with L1210 [1] stood at 45 µM; in the assay with L1210 [2] it was 14 µM; with CCRF-CEM [4] it was 4 µM; in the assay on CCRF-CEM [8] it was 11 µM; with L1210 [10], 20 µM; in the assay with CCRF-CEM [14] it was 11 µM. The 50% inhibitory concentration (IC50) in the assay with L1210 [15] was determined as 24 µM; in the assay with L1210 [20], 20 µM; in the assay with L1210 [21], 13 µM. Besides, the result with L1210 [3], with L1210 [5], in the assay with L1210 [7], in the assay with L1210 [9], with L1210 [11] and in the assay on L1210 [12] was Active. The result in the assay on L1210 [16], with L1210 [17], with L1210 [18], in the assay with L1210 [19] and in the assay with L1210 [22] was Active. Also, the outcome in the assay with L1210 [6] and in the assay on L1210 [13] was inactive.
